Our source for the Activity and EC50 values is ChEMBL document CHEMBL3286229 (J Med Chem, 2014).

Data set [1] deals with Mus musculus. Kind of data set: Sedative effect in ip dosed C57BL/6N mouse assessed as reduction in locomotor activity by open field test. To be noted: in vivo. It is filed as organism-based. Put shortly:
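Male C57BL/6N mice, 3–6 months old, dosed ip 30 min before testing. Vehicle was 0.9% NaCl with 10% DMSO and 3% Tween 80; doses in mg/kg. Ambulation recorded over 10 min in a 50 × 50 cm box fitted with infrared rearing detection.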

The target in data set [2] is Transient receptor potential cation channel subfamily V member 1 (Homo sapiens) (UniProt Q8NER1). Kind of data set: Activation of TRPV1 (unknown origin) expressed in Xenopus oocytes up to 100 uM. It is filed as cell-based.
Chain of Transient receptor potential cation channel subfamily V member 1 (Homo sapiens) (Q8NER1 whole entry): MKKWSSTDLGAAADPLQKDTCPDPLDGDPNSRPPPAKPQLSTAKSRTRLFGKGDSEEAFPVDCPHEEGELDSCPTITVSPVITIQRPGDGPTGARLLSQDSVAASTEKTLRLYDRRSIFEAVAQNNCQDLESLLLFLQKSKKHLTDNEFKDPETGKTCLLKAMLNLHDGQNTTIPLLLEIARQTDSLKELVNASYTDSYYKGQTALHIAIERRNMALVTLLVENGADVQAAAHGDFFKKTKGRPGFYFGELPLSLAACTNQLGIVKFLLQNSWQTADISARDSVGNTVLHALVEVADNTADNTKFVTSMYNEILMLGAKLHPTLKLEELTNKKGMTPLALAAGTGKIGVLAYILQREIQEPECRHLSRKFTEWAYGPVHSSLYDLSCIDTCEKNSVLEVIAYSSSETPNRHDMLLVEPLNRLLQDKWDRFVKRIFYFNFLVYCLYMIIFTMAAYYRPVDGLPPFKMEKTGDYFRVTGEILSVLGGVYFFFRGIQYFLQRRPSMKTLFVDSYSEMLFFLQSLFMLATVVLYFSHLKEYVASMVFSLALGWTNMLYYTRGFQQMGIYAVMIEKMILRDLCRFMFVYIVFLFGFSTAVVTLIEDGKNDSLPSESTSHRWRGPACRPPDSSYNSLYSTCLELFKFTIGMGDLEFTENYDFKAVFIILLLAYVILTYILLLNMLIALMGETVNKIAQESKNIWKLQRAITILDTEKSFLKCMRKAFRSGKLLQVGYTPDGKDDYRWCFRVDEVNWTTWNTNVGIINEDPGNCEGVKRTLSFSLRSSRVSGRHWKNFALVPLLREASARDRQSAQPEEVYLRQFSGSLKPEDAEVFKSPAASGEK
For data set [3], the system named is Mus musculus. Kind of data set: Anxiolysis activity in ip dosed C57BL/6N mouse assessed as time spent on open arms by elevated plus maze test. It is filed as functional, organism-based. The procedure, abridged:
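Male C57BL/6N mice, 3–6 months old, given ip injections 30 min before testing. Vehicle was 0.9% NaCl with 10% DMSO and 3% Tween 80; doses in mg/kg, with saline controls. 5 min on an elevated plus maze (arms 50 × 5 cm, 1 m high, 180 Lux), starting in the centre facing an open arm. Time on open arms scored automatically by video.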

The target of data set [4] is T1, GABA-A receptor; alpha-1/beta-2/gamma-2 (Homo sapiens, UniProt P14867+P18507+P47870).
T1 sequence (P14867 whole entry): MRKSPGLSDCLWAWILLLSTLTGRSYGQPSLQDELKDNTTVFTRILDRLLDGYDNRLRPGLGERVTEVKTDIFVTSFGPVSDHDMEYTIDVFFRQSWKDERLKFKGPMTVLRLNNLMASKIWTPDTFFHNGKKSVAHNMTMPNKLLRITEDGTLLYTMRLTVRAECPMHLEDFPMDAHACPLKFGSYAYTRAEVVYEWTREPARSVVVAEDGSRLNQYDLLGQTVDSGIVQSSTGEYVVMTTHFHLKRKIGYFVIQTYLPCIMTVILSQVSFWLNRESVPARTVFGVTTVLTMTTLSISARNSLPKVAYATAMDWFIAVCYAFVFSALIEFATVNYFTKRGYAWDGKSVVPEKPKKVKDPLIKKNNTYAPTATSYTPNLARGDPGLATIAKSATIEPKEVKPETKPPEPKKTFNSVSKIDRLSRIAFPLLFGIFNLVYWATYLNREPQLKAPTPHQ
T1 sequence (P47870 whole entry): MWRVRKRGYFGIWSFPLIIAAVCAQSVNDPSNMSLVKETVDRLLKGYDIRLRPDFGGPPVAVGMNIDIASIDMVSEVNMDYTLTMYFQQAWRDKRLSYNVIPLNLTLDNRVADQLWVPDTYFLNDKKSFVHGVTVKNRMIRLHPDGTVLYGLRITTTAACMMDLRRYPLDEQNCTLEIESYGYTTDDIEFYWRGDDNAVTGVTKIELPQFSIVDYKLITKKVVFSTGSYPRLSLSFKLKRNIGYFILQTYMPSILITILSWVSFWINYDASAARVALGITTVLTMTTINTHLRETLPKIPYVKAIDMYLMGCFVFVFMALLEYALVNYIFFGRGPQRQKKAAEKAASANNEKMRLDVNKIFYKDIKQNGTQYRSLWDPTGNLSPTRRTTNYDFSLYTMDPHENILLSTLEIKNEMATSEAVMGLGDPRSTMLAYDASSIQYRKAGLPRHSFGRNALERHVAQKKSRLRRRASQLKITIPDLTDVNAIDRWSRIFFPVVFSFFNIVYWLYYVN
T1 sequence (P18507 whole entry): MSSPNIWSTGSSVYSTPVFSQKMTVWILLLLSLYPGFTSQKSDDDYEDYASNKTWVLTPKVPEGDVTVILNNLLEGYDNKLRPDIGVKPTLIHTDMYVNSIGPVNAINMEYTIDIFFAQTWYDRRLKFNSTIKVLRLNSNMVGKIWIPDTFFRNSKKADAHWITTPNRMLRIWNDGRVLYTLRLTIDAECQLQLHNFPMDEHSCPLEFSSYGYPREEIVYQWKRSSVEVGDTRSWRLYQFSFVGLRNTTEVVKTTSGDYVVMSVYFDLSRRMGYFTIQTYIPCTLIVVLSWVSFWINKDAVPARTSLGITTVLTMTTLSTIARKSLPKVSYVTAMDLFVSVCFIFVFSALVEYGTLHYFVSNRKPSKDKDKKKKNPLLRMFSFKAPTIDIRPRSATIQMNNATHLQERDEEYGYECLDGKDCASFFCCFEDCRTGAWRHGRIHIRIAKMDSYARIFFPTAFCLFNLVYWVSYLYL
Kind of data set: Modulation of GABAA alpha1beta2gamma2S receptor (unknown origin) expressed in Xenopus laevis oocytes assessed as potentiation of GABA-induced chloride ion current at holding potential -70 mV by two-microelectrode voltage clamp assay. It is filed as cell-based. Put shortly: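 Stage V–VI oocytes injected with α1, β2 and γ2S cRNAs mixed 1:1:10 and kept at 18 °C in modified ND96 (pH 7.4). Two-microelectrode voltage clamp at room temperature, holding potential −70 mV, electrodes with 2 M KCl. Compounds co-applied by fast perfusion with GABA at EC3–7. Washout lasted 1.5 min below 10 μM and 30 min at ≥10 μM. Oocytes with currents >3 μA discarded.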

The source made the active and inactive calls. No cut-off for these calls is given here.

`CCCN(CCC)C(=O)/C=C/C=C/c1ccc2c(c1)OCO2`: the Activity result in the data set with Mus musculus [1] is “Toxic”; in the data set with Mus musculus [3], “Dose-dependent effect”. The outcome in data set [2] was inactive.

For the molecule `CCCCN(CCCC)C(=O)/C=C/C=C/c1ccc2c(c1)OCO2`, in the data set with Mus musculus [1], the Activity result is “Toxic”. The result in data set [2] was inactive.

As to `O=C(/C=C/C=C/c1ccc2c(c1)OCO2)N1CCCCC1` [PIPERINE], the EC50 in data set [4] is 52.4 µM.
